Results of several laboratories.
Protocols differ between the studies behind these lines.
CYP2C19: Cytochrome P450 2C19 (CYP2C19, Homo sapiens, UniProt P33261)

`OB(O)c1csc2ccccc12` has a viability of over 75% (HFF-1; cell growth or viability, resazurin; 50 µM, 24 h).
For `C=CCn1c(=O)c2cnc(Nc3ccc(N4CCN(C)CC4)cc3)nc2n1-c1ccc2c(n1)[C@@](O)(CC)CC2`, the clearance was 46 mL/min/kg (dog, plasma; intravenous, 3 mg/kg).
For `O=c1[nH]cc(F)c(=O)[nH]1`, the viability was 27.3% (A549; cell growth or viability, CCK-8; 50 µM).
For `CSc1ccccc1C(=O)NCCn1cc(C(=O)NCc2cccc(C)n2)c(=O)c2cc3c(cc21)OC(F)(F)O3`, the IC50 was over 100 µM (CYP2C19; enzyme activity, inhibitor; human, liver microsomes; 20 min, without NADPH, with preincubation).
For `C[C@H]1Oc2cc(cnc2N)-c2c(nn(C)c2C#N)CN(C)C(=O)c2ccc(F)cc21`, the Tmax was 1.5 h (male Sprague-Dawley rat, plasma; oral, 5 mg/kg, single dose).
The IC50 of `CSc1ccccc1C(=O)NCCn1cc(C(=O)NCc2cccc(C)n2)c(=O)c2cc3c(cc21)OCO3` is reported as over 100 µM (CYP2C19; enzyme activity, inhibitor; human, liver microsomes; 20 min, without NADPH, with preincubation).
`CCC(CC)COC(=O)[C@H](C)N[P@](=O)(OC[C@H]1O[C@@](C#N)(c2ccc3c(N)ncnn23)[C@H](O)[C@@H]1O)Oc1ccccc1` has a CC50 of 25 µM (A549; cell growth or viability, resazurin; 72 h).
The CL/F of `CN(C)C(=O)c1cc2cnc(Nc3ccc(-c4ccc5c(=O)cc(N6CCOCC6)oc5c4)cc3)nc2n1C1CCCC1.Cl` is reported as 11.7 mL/min/kg (BALB/c mouse, plasma; intravenous, 2 mg/kg).
`[N-]=[N+]=N[C@]1(CO)O[C@@H](n2ccc(N)nc2=O)[C@@H](F)[C@@H]1O` has a CC50 of over 50 µM (A549; cell growth or viability, ATP luminescence; 72 h).
With `O=C(CCCCCCC(=O)Nc1ccccc1)NO` the IC50 was 3.26 µM (CYP2C19; enzyme activity, inhibitor, fluorescence).
`NCc1ccc(-c2nn(Cc3ccncc3)c3ccccc23)o1` gave a C0 of 1360 ng/mL (male CD-1 mouse, plasma; intravenous, 5 mg/kg).
The CC50 of `CN(CCOc1ccc(CC2SC(=O)NC2=O)cc1)c1ccccn1` (stereo not drawn) is reported as 100 µM (A549; cell growth or viability, resazurin; 72 h).
